ChEMBL document CHEMBL5252534, “Discovery of a Noncovalent, Mutant-Selective Epidermal Growth Factor Receptor Inhibitor” (J Med Chem, 2016)
pIC50, pKi: −log10 of the molar value. In brackets after ≈: the same amount, converted by molar mass.

Key:
[1] = Aqueous kinetic solubility of compound in PBS buffer at pH 7.4 at 100 uM incubated for 24 hrs by LC/CLND analysis; format: physicochemical; conditions: read-out: Kinetic_solubility
How it was run: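 Kinetic aqueous solubility measured at pH 7.4.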

[2] = biological target: T1, Epidermal growth factor receptor (Homo sapiens, UniProt P00533, L858R/T790M); format: cell-based, NCI-H1975
T1 sequence (P00533 25-1210 T790M/L858R limits assumed): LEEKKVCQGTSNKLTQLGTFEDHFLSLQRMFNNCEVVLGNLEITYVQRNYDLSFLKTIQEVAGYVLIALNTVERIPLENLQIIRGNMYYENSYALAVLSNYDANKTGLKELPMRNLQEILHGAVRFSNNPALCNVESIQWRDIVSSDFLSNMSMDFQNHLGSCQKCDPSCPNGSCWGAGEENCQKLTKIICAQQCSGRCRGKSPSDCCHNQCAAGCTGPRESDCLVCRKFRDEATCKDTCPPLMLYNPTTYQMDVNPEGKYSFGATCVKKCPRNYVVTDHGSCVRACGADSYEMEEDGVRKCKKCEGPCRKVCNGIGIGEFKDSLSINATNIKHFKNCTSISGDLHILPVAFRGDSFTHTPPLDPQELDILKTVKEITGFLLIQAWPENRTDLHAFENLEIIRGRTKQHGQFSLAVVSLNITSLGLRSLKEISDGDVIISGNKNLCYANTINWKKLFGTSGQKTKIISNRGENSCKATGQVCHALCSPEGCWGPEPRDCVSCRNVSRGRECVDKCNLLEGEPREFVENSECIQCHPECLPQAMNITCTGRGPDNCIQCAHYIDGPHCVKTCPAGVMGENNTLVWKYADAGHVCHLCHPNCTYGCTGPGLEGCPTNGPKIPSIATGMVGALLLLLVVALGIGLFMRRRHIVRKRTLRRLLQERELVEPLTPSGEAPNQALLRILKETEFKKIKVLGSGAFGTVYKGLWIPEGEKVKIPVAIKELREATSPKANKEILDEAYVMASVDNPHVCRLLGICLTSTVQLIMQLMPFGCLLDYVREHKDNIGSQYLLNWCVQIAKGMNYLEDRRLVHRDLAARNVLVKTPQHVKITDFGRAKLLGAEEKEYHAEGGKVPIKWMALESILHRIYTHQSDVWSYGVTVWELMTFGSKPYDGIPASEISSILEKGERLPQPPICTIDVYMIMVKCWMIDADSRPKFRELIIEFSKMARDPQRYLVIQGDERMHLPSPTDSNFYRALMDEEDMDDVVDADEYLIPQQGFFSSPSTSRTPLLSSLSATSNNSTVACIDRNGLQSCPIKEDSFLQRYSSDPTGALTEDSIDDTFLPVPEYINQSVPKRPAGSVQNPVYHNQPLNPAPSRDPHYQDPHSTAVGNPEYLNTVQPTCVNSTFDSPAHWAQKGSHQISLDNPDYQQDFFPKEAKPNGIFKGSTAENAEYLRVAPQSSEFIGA

[3] = Apparent permeability across apical to basolateral side in dog MDCK cells; format: ADME, cell-based, Canis lupus familiaris
[4] = biological target: T1, Epidermal growth factor receptor; experiment: Inhibition of human EGFR T790M/L858R double mutant assessed as apparent inhibition constant using Fl-EEPLYWSFPAKKK-CONH2 as peptide substrate preincubated for 30 mins followed by addition of substrate and measured after 30 mins by Morrison plot analysis; conditions: read-out: Ki(app)
[5] = biological target: T2, Epidermal growth factor receptor (Homo sapiens, UniProt P00533, 746-750DEL/T790M); format: cell-based, PC-9/ER1
[6] = biological target: T3, Epidermal growth factor receptor (Homo sapiens, UniProt P00533); experiment: Inhibition of wild type human EGFR assessed as apparent inhibition constant using Fl-EEPLYWSFPAKKK-CONH2 as substrate preincubated for 30 mins followed by addition of substrate and measured after 30 mins by Morrison plot analysis; conditions: read-out: Ki(app)
Target sequence in this assay (P00533 whole entry): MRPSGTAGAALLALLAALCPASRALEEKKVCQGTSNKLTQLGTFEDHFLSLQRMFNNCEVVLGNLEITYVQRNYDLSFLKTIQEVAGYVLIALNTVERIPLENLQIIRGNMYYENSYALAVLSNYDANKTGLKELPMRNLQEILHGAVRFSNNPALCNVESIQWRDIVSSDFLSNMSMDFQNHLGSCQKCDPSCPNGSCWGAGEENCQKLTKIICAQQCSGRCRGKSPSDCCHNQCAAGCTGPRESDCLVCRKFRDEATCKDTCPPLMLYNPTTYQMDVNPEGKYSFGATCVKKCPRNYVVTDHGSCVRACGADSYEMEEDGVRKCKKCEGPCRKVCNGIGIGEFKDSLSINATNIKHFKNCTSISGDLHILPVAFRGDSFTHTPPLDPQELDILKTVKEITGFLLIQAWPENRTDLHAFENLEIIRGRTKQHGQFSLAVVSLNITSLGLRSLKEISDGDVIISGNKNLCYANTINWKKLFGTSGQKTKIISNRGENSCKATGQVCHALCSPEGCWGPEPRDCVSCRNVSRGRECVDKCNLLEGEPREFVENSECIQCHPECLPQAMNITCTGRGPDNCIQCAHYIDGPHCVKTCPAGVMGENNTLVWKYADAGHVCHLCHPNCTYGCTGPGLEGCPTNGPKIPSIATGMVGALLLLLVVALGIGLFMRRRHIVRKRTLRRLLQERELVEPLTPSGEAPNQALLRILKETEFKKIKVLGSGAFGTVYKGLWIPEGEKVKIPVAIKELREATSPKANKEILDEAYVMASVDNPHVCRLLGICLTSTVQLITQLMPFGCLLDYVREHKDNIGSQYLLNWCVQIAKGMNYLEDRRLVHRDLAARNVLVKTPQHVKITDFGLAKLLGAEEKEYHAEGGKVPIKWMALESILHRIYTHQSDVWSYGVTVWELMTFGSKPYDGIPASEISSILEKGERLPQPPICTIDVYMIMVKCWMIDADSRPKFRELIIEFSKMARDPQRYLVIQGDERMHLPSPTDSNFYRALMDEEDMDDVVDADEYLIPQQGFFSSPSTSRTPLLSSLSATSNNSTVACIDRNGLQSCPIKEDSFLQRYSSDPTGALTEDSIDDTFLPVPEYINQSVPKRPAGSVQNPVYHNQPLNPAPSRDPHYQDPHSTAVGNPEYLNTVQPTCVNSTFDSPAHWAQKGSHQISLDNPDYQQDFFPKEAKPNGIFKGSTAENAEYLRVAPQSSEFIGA

[7] = Clearance in human liver microsomes; format: ADME, Microsome
How it was run: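 Incubation with human liver microsomes; intrinsic clearance scaled to predicted hepatic clearance as Clhep = (Q × Clint)/(Q + Clint), where Q is liver blood flow.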

[8] = biological target: T3, Epidermal growth factor receptor; experiment: Inhibition of EGFR autophosphorylation in human NCI-H292 cells harboring harboring wild type EGFR preincubated for 60 mins followed by EGF stimulation and measured after 8 mins by SULFO-TAG based electrochemiluminescent assay; format: cell-based
Target sequence in this assay (P00533 25-1210 limits assumed, stated change not applied): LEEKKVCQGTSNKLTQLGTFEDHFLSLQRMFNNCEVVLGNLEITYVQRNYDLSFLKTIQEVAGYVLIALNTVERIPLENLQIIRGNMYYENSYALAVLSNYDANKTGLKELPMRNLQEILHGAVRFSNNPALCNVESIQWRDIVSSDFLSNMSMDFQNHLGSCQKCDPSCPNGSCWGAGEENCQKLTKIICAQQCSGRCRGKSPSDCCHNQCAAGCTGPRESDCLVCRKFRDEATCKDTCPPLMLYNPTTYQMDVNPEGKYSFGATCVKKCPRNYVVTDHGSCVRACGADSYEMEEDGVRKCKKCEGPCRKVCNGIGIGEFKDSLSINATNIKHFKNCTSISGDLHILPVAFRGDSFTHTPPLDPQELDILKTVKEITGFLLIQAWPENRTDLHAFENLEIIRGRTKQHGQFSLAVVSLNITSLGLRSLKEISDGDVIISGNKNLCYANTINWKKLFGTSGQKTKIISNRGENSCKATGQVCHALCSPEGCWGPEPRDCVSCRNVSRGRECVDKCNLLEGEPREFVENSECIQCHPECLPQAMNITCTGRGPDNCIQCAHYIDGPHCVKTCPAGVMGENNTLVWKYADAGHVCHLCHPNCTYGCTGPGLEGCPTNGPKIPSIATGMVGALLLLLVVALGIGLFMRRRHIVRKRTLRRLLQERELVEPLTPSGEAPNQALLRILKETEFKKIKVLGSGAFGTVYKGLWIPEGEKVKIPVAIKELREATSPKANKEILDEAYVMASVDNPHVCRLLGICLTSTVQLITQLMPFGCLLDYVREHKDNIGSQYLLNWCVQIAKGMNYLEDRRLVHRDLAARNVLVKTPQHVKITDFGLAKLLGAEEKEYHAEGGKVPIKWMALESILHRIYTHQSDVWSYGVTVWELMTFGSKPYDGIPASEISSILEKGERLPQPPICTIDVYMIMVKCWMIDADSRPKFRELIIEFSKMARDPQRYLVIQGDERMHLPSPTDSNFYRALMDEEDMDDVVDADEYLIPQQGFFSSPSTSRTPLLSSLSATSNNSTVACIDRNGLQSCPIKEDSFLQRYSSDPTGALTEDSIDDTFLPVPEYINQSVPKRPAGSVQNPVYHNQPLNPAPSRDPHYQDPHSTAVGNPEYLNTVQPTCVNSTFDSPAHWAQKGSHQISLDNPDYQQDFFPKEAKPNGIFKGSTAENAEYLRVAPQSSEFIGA

[9] = Clearance in human hepatocyte; format: ADME, cell-based; conditions: hepatocytes
How it was run: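 Cryopreserved human hepatocytes used; intrinsic clearance converted to predicted hepatic clearance as (Q × Clint)/(Q + Clint) using liver blood flow Q.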

[10] = biological target: T4, Epidermal growth factor receptor (Homo sapiens, UniProt P00533, 746-750DEL); format: cell-based, PC-9
[11] = biological target: Epidermal growth factor receptor (Homo sapiens, UniProt P00533, L858R); experiment: Inhibition of human EGFR L858R mutant assessed as apparent inhibition constant using Fl-EEPLYWSFPAKKK-CONH2 peptide as substrate preincubated for 30 mins followed by addition of substrate and measured after 30 mins by Morrison plot analysis; conditions: read-out: Ki(app)
Chain of Epidermal growth factor receptor (Homo sapiens, UniProt P00533, L858R) (P00533 25-1210 L858R limits assumed): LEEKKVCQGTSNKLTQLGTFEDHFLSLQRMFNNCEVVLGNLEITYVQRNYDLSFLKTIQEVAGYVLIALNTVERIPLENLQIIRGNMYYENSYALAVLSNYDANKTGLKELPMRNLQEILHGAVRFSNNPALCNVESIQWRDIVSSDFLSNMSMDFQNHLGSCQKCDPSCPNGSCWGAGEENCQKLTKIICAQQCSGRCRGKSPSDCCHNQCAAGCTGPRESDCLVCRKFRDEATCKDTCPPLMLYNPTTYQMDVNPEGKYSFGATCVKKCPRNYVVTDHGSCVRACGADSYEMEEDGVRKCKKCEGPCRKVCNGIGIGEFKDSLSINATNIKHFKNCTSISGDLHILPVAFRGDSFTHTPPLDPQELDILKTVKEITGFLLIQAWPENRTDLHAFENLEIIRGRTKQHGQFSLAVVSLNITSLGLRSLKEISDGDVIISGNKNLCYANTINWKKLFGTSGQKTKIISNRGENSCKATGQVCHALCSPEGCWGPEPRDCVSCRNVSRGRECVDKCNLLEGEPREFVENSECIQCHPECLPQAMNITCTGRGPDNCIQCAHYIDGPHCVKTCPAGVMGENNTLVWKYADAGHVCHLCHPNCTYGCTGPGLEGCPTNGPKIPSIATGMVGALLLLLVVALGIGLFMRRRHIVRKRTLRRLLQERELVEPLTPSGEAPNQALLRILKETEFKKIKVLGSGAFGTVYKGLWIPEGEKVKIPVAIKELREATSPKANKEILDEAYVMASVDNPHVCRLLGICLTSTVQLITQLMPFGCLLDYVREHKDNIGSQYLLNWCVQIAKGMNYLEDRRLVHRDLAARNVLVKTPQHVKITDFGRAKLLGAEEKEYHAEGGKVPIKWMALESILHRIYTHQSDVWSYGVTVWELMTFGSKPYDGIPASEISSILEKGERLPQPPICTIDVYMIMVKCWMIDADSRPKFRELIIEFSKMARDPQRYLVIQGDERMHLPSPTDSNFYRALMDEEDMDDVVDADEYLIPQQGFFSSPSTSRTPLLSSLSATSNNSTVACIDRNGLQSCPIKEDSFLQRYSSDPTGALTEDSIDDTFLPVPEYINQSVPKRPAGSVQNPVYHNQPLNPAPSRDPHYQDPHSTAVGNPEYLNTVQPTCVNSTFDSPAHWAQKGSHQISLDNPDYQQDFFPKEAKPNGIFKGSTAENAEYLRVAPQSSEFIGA
How it was run: (§1)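 Biochemical kinase Ki determination; reported values are geometric means of at least two independent experiments.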

[12] = biological target: T2, Epidermal growth factor receptor; experiment: Inhibition of human EGFR T790M/del (746 to 750 residues) mutant assessed as apparent inhibition constant using Fl-EEPLYWSFPAKKK-CONH2 peptide as substrate preincubated for 30 mins followed by addition of substrate and measured after 30 mins by Morrison plot analysis; conditions: read-out: Ki(app); how it was run: as §1
[13] = biological target: T4, Epidermal growth factor receptor; experiment: Inhibition of human EGFR del (746 to 750) mutant assessed as apparent inhibition constant using Fl-EEPLYWSFPAKKK-CONH2 as substrate preincubated for 30 mins followed by addition of substrate and measured after 30 mins by Morrison plot analysis; conditions: read-out: Ki(app); how it was run: as §1

SMILES	solubility kinetic at 24 h, 100 µM [1] [µM]	pIC50 [2]	Papp A→B [3] [×10⁻⁶ cm/s]	pKi [4]	pIC50 [5]	pKi [6]	CLhep predicted [7] [mL/min/kg]	pIC50 [8]	CLhep predicted [9] [mL/min/kg]	pIC50 [10]	pKi [11]	pKi [12]	pKi [13]
CC(C)n1nc(N2CC(C(C)(C)O)C2)c2cnc(Nc3ccnc(-c4cnn(S(=O)(=O)C5CC5)c4)n3)cc21	< 1	7.49	20	> 9.22	8.00	8.15	8.9	6.68	7.1	6.89			
CC(C)n1nc(N2CCC(O)CC2)c2cnc(Nc3ccnc(-c4cnn(S(=O)(=O)C5CC5)c4)n3)cc21	1 (≈ 0.524 µg/mL)		12				7		7.7				
CC(C)n1cc(C(=O)NC2COC2)c2cnc(Nc3ccnc(-c4cnn(S(=O)(=O)C5CC5)c4)n3)cc21	7 (≈ 3.66 µg/mL)		2.3	8.96		8.34					8.19	8.70	8.70
Cc1nc2cnc(Nc3ccnc(-c4cnn(S(=O)(=O)C5CC5)c4)n3)cc2n1C(C)C			21			7.26	7.7		4		7.37	8.74	7.92
CC[C@@H](C)n1nc(N2CC(C(C)(C)O)C2)c2cnc(Nc3ccnc(-c4cnn(S(=O)(=O)C5CC5)c4)n3)cc21	2 (≈ 1.1 µg/mL)	7.40	19		7.82		9.9	6.24	7.8	7.24			
Cc1nc2cnc(Nc3ccnc(N4CC[C@H](O)[C@H](F)C4)n3)cc2n1C(C)C (racemic)			19				5.2		9		5.96	7.37	5.89
Cc1nc2cnc(Nc3ccnc(-c4cnn(S(C)(=O)=O)c4)n3)cc2n1C(C)C						6.49					6.90	8.46	7.42
CO[C@H]1CCN(c2nccc(Nc3cc4c(cn3)nc(C)n4C(C)C)n2)C[C@H]1F				8.44		6.05					6.22	7.39	5.74
CC(C)n1nc(N2CCOCC2)c2cnc(Nc3ccnc(-c4cnn(S(=O)(=O)C5CC5)c4)n3)cc21	1 (≈ 0.51 µg/mL)	7.13	12	8.68	7.72	8.00	9.3	6.07	6.7	7.12			
